Screens: PubChem, several laboratories
Shown are actives, neighbours in structure and some others; about 3.1% of the full set was active somewhere.
MPTP block – inhibitors of mitochondrial permeability transition pore | isolated mouse mitochondria, Ca2+ swelling absorbance, 30 min | inhibition, % at 10 µM | hit rate 1.4% among 360,000 | AID 602449;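 active means inhibition of 50% or more, scaled per plate between neutral and stimulator controls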
ADAM10 inh – ADAM10 inhibition, QFRET primary screen | recombinant ADAM10, EDANS/DABCYL FRET peptide cleavage, 3 h | O14672 | hit rate 0.62% among 370,000 | inhibition, % at 7 µM;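 active means inhibition above a per-campaign cutoff equal to the mean of compounds falling between control-based bounds plus 3 SD, cut at about 20% in these data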
V-ATPase pHluor – yeast V-ATPase proton transport regulation by pHLuorin; S. cerevisiae, pHLuorin cytosolic pH fluorescence; response, % at 10 µM; hit rate 0.37% among 350,000; AID 504577; in the data active means response mostly above about 7.3%, no sharp cut-off; inactive means mostly below about 5.4%; further: actives read high
ADAM17 inh – ADAM17 inhibition, QFRET primary screen; recombinant ADAM17, EDANS/DABCYL FRET peptide cleavage; P78536; AID 720648; inhibition, % at 6.95 µM; hit rate 0.83% among 370,000;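 active means inhibition above the mean of compounds lying between control limits plus 3 SD, set per campaign, cut at about 8.5% in these data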
Target sequence (P78536 215-824 limits assumed): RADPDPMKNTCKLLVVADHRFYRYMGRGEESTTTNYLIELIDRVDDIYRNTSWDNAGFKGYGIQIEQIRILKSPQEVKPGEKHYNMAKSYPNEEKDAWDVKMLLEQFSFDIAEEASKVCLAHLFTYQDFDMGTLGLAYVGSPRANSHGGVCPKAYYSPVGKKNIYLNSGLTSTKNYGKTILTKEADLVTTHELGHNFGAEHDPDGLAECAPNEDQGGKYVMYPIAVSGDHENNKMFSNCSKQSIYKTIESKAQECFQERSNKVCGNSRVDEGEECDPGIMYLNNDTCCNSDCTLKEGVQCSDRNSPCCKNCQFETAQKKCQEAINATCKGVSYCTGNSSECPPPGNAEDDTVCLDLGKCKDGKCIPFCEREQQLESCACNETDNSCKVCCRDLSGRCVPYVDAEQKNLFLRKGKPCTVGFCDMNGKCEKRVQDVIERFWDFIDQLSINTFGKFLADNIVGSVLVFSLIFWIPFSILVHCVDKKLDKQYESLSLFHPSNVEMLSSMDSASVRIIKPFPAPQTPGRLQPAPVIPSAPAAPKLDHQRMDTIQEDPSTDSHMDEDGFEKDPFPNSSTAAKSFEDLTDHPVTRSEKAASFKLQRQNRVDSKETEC
aDG glyco up – increases alpha dystroglycan glycosylation; activation, % at 10 µM; Pro5-aDG cells, alpha-DG glycosylation AlphaScreen (IIH6); 0% Pro5, 100% B10-LARGE cell signal; hit rate 0.22% among 360,000;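 active means activation of at least 8% versus controls, or a plate z-score of at least 8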;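 further: Pro5 are CHO cells carrying HIG-tagged alpha-DG that lacks glycosylation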
Hep lipid drop – modulators of hepatic lipid droplet formation; inhibition, % at 6.5 µM; AML12 mouse hepatocytes, oleate lipid droplets, BODIPY imaging; hit rate 0.4% among 240,000;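 active means lipid droplet intensity inhibited by at least 50%, with more than 500 cells counted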
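material = mouse AML12 hepatocyte cell line, fixed after treatment | also added = 100 µM oleic acid challenge | doses = compound at 6.5 µM only | schedule = overnight exposure | technique = Image-based BODIPY and DAPI two-channel analysis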
V-ATPase pH SP – regulators of yeast V-ATPase proton transport. S. cerevisiae pHLuorin cytosolic pH. shares compounds with V-ATPase pHluor. response, % at 10 µM. hit rate 2% among 980; in the data active means response above about 24%
Rh123 counter – Rhodamine 123 counter-screen of mitochondrial pore hits. isolated mitochondria, membrane potential, Rhodamine 123 fluorescence. hit rate 78% among 5,000. shares compounds with MPTP block. inhibition, % at 10 µM. AID 624504; in the data active means inhibition above about 22%
Of the large screens only hits and unclear results are named; the others gave an inactive call (follow-up assays come after a bar, where shown).

CCSc1ncc(Cl)c(C(=O)Nc2ccc(S(N)(=O)=O)cc2)n1	none
CC(=O)NC(CC(=O)OCC(=O)c1c(N)n(C)c(=O)n(C)c1=O)c1ccccc1 (stereo unspecified)	V-ATPase pHluor 11 | V-ATPase pH SP inactive
CC(=O)c1ccc(NC(=O)CN2CCC(NC(=O)c3ccccc3C)CC2)cc1	V-ATPase pHluor 8.2 (no result: Hep lipid drop) | V-ATPase pH SP inactive
CCCC(O)(c1ccc(OC)cc1)C(CN1CCOCC1)c1ccc(Cl)cc1 (stereo unspecified)	V-ATPase pHluor 12 | V-ATPase pH SP inactive
CCNC(=O)CSc1nc(-c2ccc(F)cc2)cs1	V-ATPase pHluor 8.1 | V-ATPase pH SP inactive
CCS(=O)(=O)Nc1ccc2c(c1)C(=O)N(C)[C@@H]1CC[C@H](CC(=O)NCCOC)O[C@H]1CO2	none (no result: MPTP block, V-ATPase pHluor, aDG glyco up, Hep lipid drop)
CCC(=O)N(Cc1cc(=O)[nH]c2ccccc12)c1ccc(OC)cc1	none
CN(C(=O)COC(=O)c1ccc(Cl)cc1N)C1CCS(=O)(=O)C1 (stereo unspecified)	V-ATPase pHluor 11 | V-ATPase pH SP inactive
COC(=O)[C@]12C[C@H](CC(=O)NCc3ccccc3)C(=O)N(Cc3ccco3)C1=C[C@H](C(C)(C)C)O[C@@H]2C	none (no result: MPTP block, V-ATPase pHluor, aDG glyco up, Hep lipid drop)
CSc1c(SCc2ccccc2)cnn(-c2ccccc2)c1=O	none
CC(COc1cccc([N+](=O)[O-])c1)CN1CCC(C(O)(c2ccccc2)c2ccccc2)CC1 (stereo unspecified)	none (no result: MPTP block, V-ATPase pHluor, aDG glyco up, Hep lipid drop)
CN(CC(=O)Nc1cc(S(=O)(=O)N2CCOCC2)ccc1Cl)C1CCS(=O)(=O)C1 (stereo unspecified)	V-ATPase pHluor 7.6 | V-ATPase pH SP inactive
CC(C)(C)C(=O)Nc1ccccc1C(=O)NCCC(=O)Nc1ccccc1	V-ATPase pHluor 11 (no result: Hep lipid drop) | V-ATPase pH SP inactive
CCC(=O)Nc1ccc2c(c1)C(=O)N(C)[C@@H]1CC[C@@H](CC(=O)OC)O[C@H]1CO2	none (no result: MPTP block, V-ATPase pHluor, aDG glyco up, Hep lipid drop)
CCOC(=O)C(=O)c1cn(C2OCC(OC(C)=O)C(OC(C)=O)C2OC(C)=O)c2ccccc12 (stereo unspecified)	V-ATPase pHluor 14 | V-ATPase pH SP inactive
NC(=O)c1ccccc1OCC(=O)Nc1ccc2c(c1)OCCO2	V-ATPase pHluor 7.3 (no result: Hep lipid drop) | V-ATPase pH SP inactive
Cc1ccccc1N=Nc1c(O)[nH]c2ccccc12	none (no result: Hep lipid drop)
Cc1cc(NC(=O)COC(=O)C2CC(=O)N(c3ccccc3)C2)no1 (stereo unspecified)	none
O=S(=O)(NC1=NCCC1)c1ccc(F)cc1F	V-ATPase pHluor 9.1 | V-ATPase pH SP inactive
COc1ccc(Oc2c(Br)cnn(Cc3cccc4ccccc34)c2=O)cc1	none (no result: MPTP block, V-ATPase pHluor, aDG glyco up, Hep lipid drop)
CC(NC(=O)/C(C#N)=C/c1ccco1)c1ccccc1 (stereo unspecified)	none
Cc1ccc(-c2nn(-c3ccccc3)cc2C=C2C(=O)CC(C)(C)CC2=O)cc1	none
CCCc1cc(=O)oc2cc(C)cc(OCC(=O)NCc3cccnc3)c12	none
COc1cc(/C=N/NC2=NC(C)(C)Cc3ccccc32)cc(OC)c1OC	V-ATPase pHluor 8.2 | V-ATPase pH SP inactive
COc1ccccc1C(=O)N(Cc1ccccn1)CC1CCCO1 (stereo unspecified)	none (no result: MPTP block, V-ATPase pHluor, aDG glyco up, Hep lipid drop)
O=C(Cc1ccccc1)N/N=C/c1ccc(-c2ccc([N+](=O)[O-])cc2)o1	none
O=S(=O)(/C(=C/c1ccc(C(F)(F)F)cc1)c1nc2ccccc2[nH]1)c1ccccc1	none
CC(C)C[C@@H](CO)N1Cc2nnn(Cc3ccccc3)c2-c2ccccc2S1(=O)=O	none (no result: MPTP block, V-ATPase pHluor, aDG glyco up, Hep lipid drop)
COc1cc(OC)c(C(=O)OCC(=O)Nc2nnc(-c3ccccc3)o2)cc1OC	V-ATPase pHluor 12 (no result: Hep lipid drop) | V-ATPase pH SP inactive
O=C(NCc1ccco1)c1ccc2c(c1)N(Cc1ccccc1)CCS2	none
COc1cccc(CNC(=O)CCC2CCCN(C(=O)c3ccc(C)nc3)C2)c1 (stereo unspecified)	V-ATPase pHluor 9.9 | V-ATPase pH SP inactive
CC1(Cc2cccc(F)c2)C(=O)Nc2ccc(OC(F)(F)F)cc21 (stereo unspecified)	none (no result: V-ATPase pHluor, Hep lipid drop)
O=C(C1CCCCC1)N1CCC(CO)(Cc2ccccc2Cl)CC1	V-ATPase pHluor 8.6 | V-ATPase pH SP inactive
COc1ccc(Cl)cc1NC(=S)NCCSc1ccc(C)cc1	MPTP block 82, V-ATPase pHluor 7.6 | V-ATPase pH SP inactive | Rh123 counter 81
CCc1ccccc1N1CSC2=C(C#N)C(c3cc(OC)c(OC)cc3OC)CC(=O)N2C1 (stereo unspecified)	none
COc1ccc(CN2C(=O)c3ccccc3C2C(=O)NC2CCCC2)c(OC)c1 (stereo unspecified)	V-ATPase pHluor 9.8 | V-ATPase pH SP inactive
O=C(CSc1nnc(-c2ccccn2)n1-c1ccc(Cl)cc1)Nc1ccc2c(c1)OCCO2	none (no result: MPTP block, V-ATPase pHluor, aDG glyco up, Hep lipid drop)
Cc1cc(-c2n[nH]c(=S)n2N=Cc2ccc(OCc3ccccc3)cc2)n[nH]1	none (no result: MPTP block, V-ATPase pHluor, aDG glyco up, Hep lipid drop)
O=C(Nc1ccc(N2CCOCC2)cc1Cl)C1CCN(C(=O)OCc2ccccc2)CC1	V-ATPase pHluor 10 | V-ATPase pH SP inactive
Cc1ccc(-c2cc(C(=O)N/N=C/c3c(C)nn(C)c3C)c3ccccc3n2)cc1C	V-ATPase pHluor 12 (no result: Hep lipid drop) | V-ATPase pH SP inactive
O=C1CSc2ccc(C(=O)N3CCCC(C(=O)N4CCCC4)C3)cc2N1 (stereo unspecified)	none (no result: MPTP block, V-ATPase pHluor, aDG glyco up, Hep lipid drop)
COc1ccc2c(c1)C(c1ccc(C)o1)=NNC(c1cccnc1)=N2	V-ATPase pHluor 8.6 | V-ATPase pH SP inactive
COc1ccc(/C=C/C(=O)c2ccc(O)cc2)cc1	V-ATPase pHluor 9.3 | V-ATPase pH SP inactive
COc1ccc(C2CC(=O)C(c3ccccc3C)=CN2Cc2ccccc2)cc1 (stereo unspecified)	none (no result: MPTP block, V-ATPase pHluor, aDG glyco up, Hep lipid drop)
O=C(NCCc1ccccc1)C(=O)N/N=C/c1ccccc1C(F)(F)F	V-ATPase pHluor 9.6 | V-ATPase pH SP inactive
Cc1c(NC(=O)COC(=O)C2(c3ccccc3F)CCCC2)c(=O)n(-c2ccccc2)n1C	V-ATPase pHluor 11 | V-ATPase pH SP inactive
C=CCN(c1ccccc1)S(=O)(=O)c1cccc(C(=O)Nc2nnc(SCC)s2)c1	MPTP block 67, V-ATPase pHluor 11 | V-ATPase pH SP inactive | Rh123 counter 67
Cc1ccc(/C=N/NC(=O)NN(C)c2ncc(C(F)(F)F)cc2Cl)cc1	none
O=C(CN1Cc2ccccc2C1=O)Nc1ccc2c(c1)OCCO2	V-ATPase pHluor 11 | V-ATPase pH SP inactive
O=C(O)CN(c1cccc(C(F)(F)F)c1)S(=O)(=O)c1ccccc1	V-ATPase pHluor 8.6 | V-ATPase pH SP inactive
O=[N+]([O-])c1c(NCc2ccccc2)cc(N2CCc3ccccc3C2)c2nonc12	V-ATPase pHluor 5.8 | V-ATPase pH SP inactive
C#CCNC(=O)C[C@H]1C[C@@]2(C(=O)OC)C(=C[C@H](C3CCCC3)O[C@@H]2C)N(Cc2ccco2)C1=O	none (no result: MPTP block, V-ATPase pHluor, aDG glyco up, Hep lipid drop)
CC(C)NC(=O)NC1CCN(CC(=O)Nc2ccc3c(c2)OCCO3)CC1	none (no result: MPTP block, V-ATPase pHluor, aDG glyco up, Hep lipid drop)
